In one data set the target is NET (Rattus norvegicus, UniProt Q63380). The experiment in a line: [3H]norepinephrine uptake inhibition in rat brain synaptosomes. The data set is classed as biochemical. Particulars: read-out: [3H]Norepinephrine uptake, IC50 at NET; rat brain synaptosomes (whole brain minus striatum and cerebellum); 10 nM [3H]norepinephrine; mean±SD, n=3. An outline of the steps: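 Rats killed by CO2; synaptosomes from whole brain minus striatum and cerebellum. Unlabeled blockers were added to prevent uptake by competing transporters. Tissue was added to Krebs-phosphate buffer (pH 7.4; 0.05 mM pargyline, 1 mg/mL BSA and ascorbic acid) containing test compound and [3H]norepinephrine. Rapid GF/B filtration, scintillation counting, % control uptake.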

Another data set has as its target SERT (Rattus norvegicus, UniProt P31652). The experiment in a line: [3H]serotonin uptake inhibition in rat brain synaptosomes. The data set is classed as biochemical. To be noted: for IC50: read-out: [3H]Serotonin uptake, IC50 at SERT, rat brain synaptosomes (whole brain minus striatum and cerebellum), 5 nM [3H]serotonin, mean±SD, n=3. An outline of the steps:
(§1)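 Synaptosomes came from male Sprague-Dawley rats: striatum for DAT, and whole brain minus striatum and cerebellum for NET and SERT. Uptake ran in pH 7.4 Krebs-phosphate buffer (pargyline, BSA, ascorbate) with test compound, [3H]dopamine, [3H]norepinephrine or 5 nM [3H]serotonin, and unlabeled blockers of competing transporters. It was stopped by filtration and counted by scintillation.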

In data set [1] the test system is ICR mice. The data set is described as follows: Functional observational battery. The data set is classed as in vivo, mouse. To be noted: i.p., 15 min post-injection, p<0.0033. The method in brief: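 Male ICR mice (n=8 per group; a single saline group of n=16) got one i.p. dose of test compound in sterile saline (10 ml/kg). A modified EPA functional observational battery was scored 15 min post-injection by a blinded technician in weeks 2–3. Each measure was analysed by Kruskal–Wallis ANOVA by ranks, corrected for ties, with corrected alpha p<0.0033.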

The next data set deals with DAT (Rattus norvegicus, UniProt P23977). The data set is described as follows: [3H]dopamine uptake inhibition in rat brain synaptosomes. The data set is classed as biochemical. Particulars: selectivity from uptake IC50 values at DAT and SERT. The method in brief: as §1
The subject of data set [2] is ICR mice. The data set is described as follows: Locomotor activity. The data set is classed as in vivo, mouse. To be noted: for Doses producing significant increases in beam breaks compared to saline for the duration of the session (all time points): i.p., 10-min bins of 60-min session. An outline of the steps: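 Male ICR mice got a single i.p. dose of test compound or saline (sterile saline vehicle, 10 ml/kg), n=8 per dose and n=16 for saline. Each was placed at once into a clear open-field chamber (47×25.5×22 cm) for a 60-min blinded session. Beam breaks were counted per 10-min bin and analysed by mixed-model ANOVA (time within, dose between), with p<0.05.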

Data set [3] concerns ICR mice. The experiment in a line: Locomotor activity with SCH23390 antagonist pretreatment. The data set is classed as in vivo, mouse. Particulars: SCH23390 0.03 mg/kg s.c., 60 min session. The method in brief: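 In weeks 5 and 7, ICR mice got SCH23390 (0.03 mg/kg) or saline s.c. 30 min before an i.p. challenge with test compound or saline. Groups given the highest FOB dose were excluded, and the vehicle group was split between pretreatments. Total beam breaks were analysed by two-way ANOVA (dose × pretreatment).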

The subject of the next data set is DAT, NET and SERT. To be noted: ref Baumann et al., 2013b; cited from earlier work.

The source of these data is publication PMC4152390 (Neuropharmacology, 2014).

Sequence of NET (Q63380 1-617): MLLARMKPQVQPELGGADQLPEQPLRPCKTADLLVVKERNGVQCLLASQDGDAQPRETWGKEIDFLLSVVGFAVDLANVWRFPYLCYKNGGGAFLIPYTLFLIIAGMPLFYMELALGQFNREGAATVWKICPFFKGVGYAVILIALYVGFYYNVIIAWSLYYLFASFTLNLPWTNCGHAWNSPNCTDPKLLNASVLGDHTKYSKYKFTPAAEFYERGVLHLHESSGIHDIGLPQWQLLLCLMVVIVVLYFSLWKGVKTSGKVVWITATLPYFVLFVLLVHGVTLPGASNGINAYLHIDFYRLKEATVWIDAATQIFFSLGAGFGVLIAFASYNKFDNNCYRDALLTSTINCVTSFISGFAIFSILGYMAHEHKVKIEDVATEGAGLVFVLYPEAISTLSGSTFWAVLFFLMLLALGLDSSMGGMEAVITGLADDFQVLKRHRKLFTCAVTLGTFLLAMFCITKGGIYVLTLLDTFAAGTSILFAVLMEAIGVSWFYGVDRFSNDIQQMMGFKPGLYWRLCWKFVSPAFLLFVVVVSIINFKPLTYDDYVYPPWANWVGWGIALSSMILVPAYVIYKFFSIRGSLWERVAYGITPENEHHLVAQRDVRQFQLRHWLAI
Sequence of SERT (P31652 whole entry): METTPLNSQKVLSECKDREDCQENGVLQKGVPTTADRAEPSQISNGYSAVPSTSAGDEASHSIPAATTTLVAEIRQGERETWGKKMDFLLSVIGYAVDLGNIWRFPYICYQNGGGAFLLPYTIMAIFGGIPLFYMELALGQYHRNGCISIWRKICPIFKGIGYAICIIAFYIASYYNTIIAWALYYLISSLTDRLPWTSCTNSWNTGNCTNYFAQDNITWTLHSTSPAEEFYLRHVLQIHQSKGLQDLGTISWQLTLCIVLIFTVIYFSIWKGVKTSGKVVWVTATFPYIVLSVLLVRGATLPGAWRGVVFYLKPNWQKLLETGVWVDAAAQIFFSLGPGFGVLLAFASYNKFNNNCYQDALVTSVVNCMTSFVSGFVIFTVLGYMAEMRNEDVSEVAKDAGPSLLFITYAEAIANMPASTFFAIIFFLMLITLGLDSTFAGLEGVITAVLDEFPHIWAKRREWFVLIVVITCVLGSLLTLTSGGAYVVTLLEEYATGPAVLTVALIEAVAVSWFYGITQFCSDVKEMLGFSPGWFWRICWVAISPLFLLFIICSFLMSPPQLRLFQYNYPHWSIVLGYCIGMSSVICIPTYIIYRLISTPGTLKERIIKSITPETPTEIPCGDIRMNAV
Sequence of DAT (P23977 whole entry): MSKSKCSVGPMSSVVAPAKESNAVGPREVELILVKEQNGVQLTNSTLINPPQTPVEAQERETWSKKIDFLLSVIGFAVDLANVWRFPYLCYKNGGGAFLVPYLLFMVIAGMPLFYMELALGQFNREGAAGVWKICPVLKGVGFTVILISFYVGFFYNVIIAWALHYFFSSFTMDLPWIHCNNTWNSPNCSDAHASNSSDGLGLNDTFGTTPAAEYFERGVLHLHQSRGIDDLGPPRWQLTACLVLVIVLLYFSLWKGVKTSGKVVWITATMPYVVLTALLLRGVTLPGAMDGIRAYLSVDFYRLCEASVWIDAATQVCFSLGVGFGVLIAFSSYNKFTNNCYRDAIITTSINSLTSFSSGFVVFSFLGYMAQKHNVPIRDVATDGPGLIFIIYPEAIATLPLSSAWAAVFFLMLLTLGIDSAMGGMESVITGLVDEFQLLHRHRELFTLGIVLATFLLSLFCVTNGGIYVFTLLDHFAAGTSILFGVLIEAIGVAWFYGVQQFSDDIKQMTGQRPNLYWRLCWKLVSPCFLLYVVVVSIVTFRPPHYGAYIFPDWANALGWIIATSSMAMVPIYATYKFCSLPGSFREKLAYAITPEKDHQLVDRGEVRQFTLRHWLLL

Broadly, the IC50 is the concentration at which inhibition is half-maximal. Turning to `CC(C(=O)c1ccccc1)N1CCCC1` (stereo not drawn) [α-PPP, α-pyrrolidinopropiophenone], the IC50 at NET was 445 ± 39.2 nM; on SERT it was > 10000 nM. The “Grooming: direction of difference from saline and doses at which significant” value in the data set on ICR mice [1] was 30 mg/kg. Also, the DAT/SERT ratio at DAT is on record as >51. Further, the “Time from session start with significantly increased beam breaks” value in the data set on ICR mice [2] (10.0 mg/kg i.p., 60-min session) worked out at 50 min. The “Doses producing significant increases in beam breaks compared to saline for the duration of the session (all time points)” value (from here on “Doses producing significant increases”) with ICR mice [2] is listed as 30.0 mg/kg.
Take `CN1CCc2cc(Cl)c(O)cc2[C@@H](c2ccccc2)C1` [SCH23390]: the “Effect of SCH23390 plus saline on activity compared to saline/saline group” value in the data set on ICR mice [3] is “did not significantly affect activity”.
Regarding `CCCC(C(=O)c1ccc2c(c1)OCO2)N1CCCC1` (centres unmarked) [MDPV, 3,4-methylenedioxypyrovalerone], the IC50 on NET worked out at 25.9 ± 5.6 nM; on SERT, 3300 ± 485 nM. The “fold weaker at blocking uptake of serotonin than catecholamine uptake” value at SERT (SERT versus DAT and NET uptake IC50) was “more than 100 fold”. Also, the “Activity in the release assay” value in the data set on DAT, NET and SERT is “not active”. Moreover, the DAT/SERT ratio at DAT was found to be 806. Further, the “Doses producing significant increases” value in the data set on ICR mice [2] fell in the range of 1.0 to 3.0 mg/kg.
As to `CCCC(C(=O)c1ccccc1)N1CCCC1` (stereo not drawn) [α-PVP, α-pyrrolidinovalerophenone], the values for the IC50 on NET and on SERT were 14.2 ± 1.2 nM and > 10000 nM, respectively. The DAT/SERT ratio on DAT was >781. In addition, the “Postinjection interval with significantly increased beam breaks” value in the data set with ICR mice [2] (1.0 mg/kg i.p., 60-min session) fell in the range of 20 to 50 min. Besides, the “Doses producing significant increases” value in the data set on ICR mice [2] was 3.0 to 10.0 mg/kg.
As to `CCC(C(=O)c1ccccc1)N1CCCC1` (stereo not drawn) [α-PBP, α-pyrrolidinobutiophenone], the IC50 at NET is 91.5 ± 12.8 nM; on SERT it was > 10000 nM. In addition, the DAT/SERT ratio at DAT was >159. Further, the “Time from session start with significantly increased beam breaks” value in the data set with ICR mice [2] (3.0 mg/kg i.p., 60-min session) worked out at 40 min. For the same compound, the “Doses producing significant increases” value in the data set on ICR mice [2] was 10.0 mg/kg.
